# Data taken from ChEMBL document CHEMBL1155709, “Eleven novel diarylheptanoids and two unusual diarylheptanoid derivatives from the seeds of Alpinia blepharocalyx” (2001).
# Test system: not listed separately
# Assay: Cytotoxicity against mouse 26-L5 cells by MTT assay
# Type: functional
# Settings: Mus musculus; read-out: ED50 (the source's name)
# Method in brief: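 Murine colon 26-L5 carcinoma cells grown in RPMI-1640 with 10% fetal calf serum, 0.1% NaHCO3 and 2 mM glutamine. MTT assay compared viability in the presence and absence of agents, giving ED50 values. Positive controls were 5-fluorouracil and curcumin.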
row,SMILES,EC50 [µM]
1,COc1cc2c(c3c1C(=O)CC(c1ccc(O)cc1)O3)[C@@H]1C[C@H](CCc3ccc(O)cc3)O[C@@H]1O2 (stereo in doubt; 12) [NEOCALYXIN A],> 100
2,COc1cc(O)c(C(/C=C/c2ccc(O)cc2)C[C@@H](O)CCc2ccc(O)cc2)c2c1C(=O)CC(c1ccc(O)cc1)O2 (some centres not stated) [CALYXIN E],98.1
3,COc1cc(O)c([C@@H]2C[C@H](CCc3ccc(O)cc3)O[C@H](c3ccc(O)cc3)C2)c(O)c1C(=O)/C=C/c1ccc(O)cc1 [CALYXIN B],10.4
4,COc1cc(O)c([C@@H]2C[C@H](CCc3ccc(O)cc3)O[C@@H](c3ccc(O)cc3)C2)c2c1C(=O)CC(c1ccc(O)cc1)O2 (some centres not stated) [CALYXIN G],42.2
5,O=c1[nH]cc(F)c(=O)[nH]1 [FLUOROURACIL],0.53
6,COc1cc(O)c2c(c1C(=O)/C=C/c1ccc(O)cc1)O[C@@H](c1ccc(O)cc1)C[C@H]2C[C@@H](O)CCc1ccc(O)cc1 [CALYXIN L],28.2
7,COc1cc(O)c2c(c1C(=O)/C=C/c1ccc(O)cc1)O[C@H](c1ccc(O)cc1)[C@@H]1[C@@H](c3ccc(O)cc3)O[C@@H](CCc3ccc(O)cc3)C[C@@H]21 [EPICALYXIN I],12.1
8,COc1cc2c(c3c1C(=O)CC(c1ccc(O)cc1)O3)[C@H](C[C@@H](O)CCc1ccc(O)cc1)C[C@H](c1ccc(O)cc1)O2 (mixture of isomers),42.1
9,COc1cc(O)c2c(c1C(=O)/C=C/c1ccc(O)cc1)O[C@@H](c1ccc(O)cc1)[C@@H]1[C@@H](c3ccc(O)cc3)O[C@@H](CCc3ccc(O)cc3)C[C@@H]21 [CALYXIN I],8.39
10,COc1cc(/C=C/C(=O)CC(=O)/C=C/c2ccc(O)c(OC)c2)ccc1O [CURCUMIN],23.2
11,COc1cc2c(c3c1C(=O)CC(c1ccc(O)cc1)O3)[C@@H]1C[C@H](CCc3ccc(O)cc3)O[C@H](c3ccc(O)cc3)[C@H]1[C@H](c1ccc(O)cc1)O2 (stereo in doubt; 7) [CALYXIN J],23.2
12,COc1cc(O)c([C@@H]2C[C@H](CCc3ccc(O)cc3)O[C@@H](c3ccc(O)cc3)C2)c(O)c1C(=O)/C=C/c1ccc(O)cc1 [EPICALYXIN F],0.89

# Same assay, conditions: read-out: ED50 (the source's name)
row,SMILES,EC50 [µM]
1,COc1cc2c(c3c1C(=O)CC(c1ccc(O)cc1)O3)[C@@H]1C[C@H](CCc3ccc(O)cc3)O[C@@H]1O2 (stereo in doubt; 13) [NEOCALYXIN A],78
2,COc1cc(O)c([C@@H]2C[C@H](CCc3ccc(O)cc3)O[C@H](c3ccc(O)cc3)C2)c2c1C(=O)CC(c1ccc(O)cc1)O2 (stereo in doubt; 4) [CALYXIN K],33
3,COc1cc(O)c([C@@H]2C[C@H](CCc3ccc(O)cc3)O[C@H](c3ccc(O)cc3)C2)c2c1C(=O)CC(c1ccc(O)cc1)O2 (stereo in doubt; 3) [CALYXIN K],7.73
4,COc1cc2c(c3c1C(=O)CC(c1ccc(O)cc1)O3)[C@@H]1C[C@H](CCc3ccc(O)cc3)O[C@H](c3ccc(O)cc3)[C@H]1[C@H](c1ccc(O)cc1)O2 (mixture of isomers) [CALYXIN J],13.7

# Test system: HT-1080
# Assay: Cytotoxicity against human HT1080 cells by MTT assay
# Type: functional
# Settings: Homo sapiens, HT-1080; read-out: ED50 (the source's name)
# Method in brief: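 Human HT-1080 fibrosarcoma cells kept in Eagle's minimum essential medium with 10% fetal calf serum, 0.1% NaHCO3 and 2 mM glutamine. Viability with and without test agents was read by standard MTT assay, and ED50 was reported. 5-Fluorouracil and curcumin served as positive controls.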
row,SMILES,EC50 [µM]
1,COc1cc2c(c3c1C(=O)CC(c1ccc(O)cc1)O3)[C@@H]1C[C@H](CCc3ccc(O)cc3)O[C@@H]1O2 (stereo in doubt; 12) [NEOCALYXIN A],10.7
2,COc1cc(O)c(C(/C=C/c2ccc(O)cc2)C[C@@H](O)CCc2ccc(O)cc2)c2c1C(=O)CC(c1ccc(O)cc1)O2 (some centres not stated) [CALYXIN E],21.7
3,COc1cc(O)c([C@@H]2C[C@H](CCc3ccc(O)cc3)O[C@H](c3ccc(O)cc3)C2)c(O)c1C(=O)/C=C/c1ccc(O)cc1 [CALYXIN B],10.4
4,COc1cc(O)c([C@@H]2C[C@H](CCc3ccc(O)cc3)O[C@@H](c3ccc(O)cc3)C2)c2c1C(=O)CC(c1ccc(O)cc1)O2 (some centres not stated) [CALYXIN G],25.9
5,O=c1[nH]cc(F)c(=O)[nH]1 [FLUOROURACIL],8
6,COc1cc(O)c2c(c1C(=O)/C=C/c1ccc(O)cc1)O[C@@H](c1ccc(O)cc1)C[C@H]2C[C@@H](O)CCc1ccc(O)cc1 [CALYXIN L],44.3
7,COc1cc(O)c2c(c1C(=O)/C=C/c1ccc(O)cc1)O[C@H](c1ccc(O)cc1)[C@@H]1[C@@H](c3ccc(O)cc3)O[C@@H](CCc3ccc(O)cc3)C[C@@H]21 [EPICALYXIN I],5.88
8,COc1cc(O)c([C@@H]2C[C@H](CCc3ccc(O)cc3)O[C@H](c3ccc(O)cc3)C2)c2c1C(=O)CC(c1ccc(O)cc1)O2 (stereo in doubt; 3) [CALYXIN K],5.09
9,COc1cc2c(c3c1C(=O)CC(c1ccc(O)cc1)O3)[C@H](C[C@@H](O)CCc1ccc(O)cc1)C[C@H](c1ccc(O)cc1)O2 (mixture of isomers),10.1
10,COc1cc(O)c2c(c1C(=O)/C=C/c1ccc(O)cc1)O[C@@H](c1ccc(O)cc1)[C@@H]1[C@@H](c3ccc(O)cc3)O[C@@H](CCc3ccc(O)cc3)C[C@@H]21 [CALYXIN I],9.08
11,COc1cc(/C=C/C(=O)CC(=O)/C=C/c2ccc(O)c(OC)c2)ccc1O [CURCUMIN],23.4
12,COc1cc(O)c([C@@H]2C[C@H](CCc3ccc(O)cc3)O[C@@H](c3ccc(O)cc3)C2)c(O)c1C(=O)/C=C/c1ccc(O)cc1 [EPICALYXIN F],1.71

# Same assay, conditions: read-out: ED50 (the source's name)
row,SMILES,EC50 [µM]
1,COc1cc2c(c3c1C(=O)CC(c1ccc(O)cc1)O3)[C@@H]1C[C@H](CCc3ccc(O)cc3)O[C@@H]1O2 (stereo in doubt; 13) [NEOCALYXIN A],20.2
2,COc1cc(O)c([C@@H]2C[C@H](CCc3ccc(O)cc3)O[C@H](c3ccc(O)cc3)C2)c2c1C(=O)CC(c1ccc(O)cc1)O2 (stereo in doubt; 4) [CALYXIN K],4.75
3,COc1cc2c(c3c1C(=O)CC(c1ccc(O)cc1)O3)[C@@H]1C[C@H](CCc3ccc(O)cc3)O[C@H](c3ccc(O)cc3)[C@H]1[C@H](c1ccc(O)cc1)O2 (stereo in doubt; 7) [CALYXIN J],8.19
4,COc1cc2c(c3c1C(=O)CC(c1ccc(O)cc1)O3)[C@@H]1C[C@H](CCc3ccc(O)cc3)O[C@H](c3ccc(O)cc3)[C@H]1[C@H](c1ccc(O)cc1)O2 (mixture of isomers) [CALYXIN J],0.32
